Experimental data as given in ChEMBL document CHEMBL1142492 (J Med Chem, 2008).

What was measured:
[1] = molecular target: Activated CDC42 kinase 1 (Homo sapiens) (UniProt Q07912); assay: Inhibition of TNK2 at 3 uM
[2] = molecular target: cGMP-dependent protein kinase 2 (Homo sapiens) (UniProt Q13237); assay: Inhibition of PRKG2 at 3 uM
[3] = molecular target: Mitogen-activated protein kinase 9 (Homo sapiens) (UniProt P45984); assay: Inhibition of JNK2 at 3 uM
[4] = molecular target: Tyrosine-protein kinase ABL1 (Homo sapiens) (UniProt P00519); assay: Inhibition of ABL1 at 3 uM
[5] = molecular target: Phosphatidylinositol 4-phosphate 5-kinase type-1 alpha (Homo sapiens) (UniProt Q99755); assay: Inhibition of PIP5K1A at 3 uM
Homo sapiens = species on record: Homo sapiens; details: 3 uM
[6] = molecular target: Casein kinase I isoform gamma-2 (Homo sapiens) (UniProt P78368); assay: Inhibition of CSNK1G2 at 3 uM
[7] = molecular target: Rho-associated protein kinase 2 (Homo sapiens, UniProt O75116); assay: Inhibition of ROCK2
[8] = molecular target: Mitogen-activated protein kinase kinase kinase kinase 3 (Homo sapiens) (UniProt Q8IVH8); assay: Inhibition of MAP4K3 at 3 uM
[9] = molecular target: Sodium-dependent noradrenaline transporter (Homo sapiens) (UniProt P23975); assay: Inhibition of human NET at 3 uM
In short: (§1)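 Counter-screen binding/enzyme panel at single 3 μM, n=2; results as percent inhibition. Species per target as listed (rat NMDA, GABAA sites; human receptors, transporters; rabbit ACE).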

[10] = molecular target: Serine/threonine-protein kinase Chk2 (Homo sapiens) (UniProt O96017); assay: Inhibition of CHEK2 at 3 uM
in vivo = details: Sprague-Dawley, rat, plasma, iv, 1 mg/kg
[11] = molecular target: Adenosine receptor A1 (Homo sapiens) (UniProt P30542); assay: Inhibition of human adenosine A1 receptor at 3 uM; in short: as §1
[12] = molecular target: Serine/threonine-protein kinase N1 (Homo sapiens) (UniProt Q16512); assay: Inhibition of PKN1 at 3 uM
[13] = molecular target: Angiotensin-converting enzyme (Oryctolagus cuniculus) (UniProt P12822); assay: Inhibition of rabbit ACE at 3 uM; in short: as §1
[14] = molecular target: STE20-like serine/threonine-protein kinase (Homo sapiens) (UniProt Q9H2G2); assay: Inhibition of SLK at 3 uM
[15] = molecular target: Phosphatidylinositol 5-phosphate 4-kinase type-2 beta (Homo sapiens) (UniProt P78356); assay: Inhibition of PIP5K2B at 3 uM
[16] = system: Epidermal growth factor receptor (Homo sapiens), P00533 [G719S]; assay: Inhibition of EGFR G719S mutant at 3 uM; assay type: protein assay
[17] = molecular target: cAMP-dependent protein kinase catalytic subunit alpha (Homo sapiens) (UniProt P17612); assay: Inhibition of PKAC-alpha at 3 uM
[18] = molecular target: Dual specificity protein kinase CLK1 (Homo sapiens) (UniProt P49759); assay: Inhibition of CLK1 at 3 uM
[19] = molecular target: Serine/threonine-protein kinase 33 (Homo sapiens) (UniProt Q9BYT3); assay: Inhibition of STK33 at 3 uM
[20] = Half life in Sprague-Dawley rat at 1 mg/kg, iv; details: in vivo
[21] = molecular target: T1, Epidermal growth factor receptor (Homo sapiens) (UniProt P04626+P00533+Q15303+P21860); assay: Inhibition of EGFR L747-S752del,P753S mutant at 3 uM; assay type: protein assay
[22] = molecular target: Death-associated protein kinase 2 (Homo sapiens) (UniProt Q9UIK4); assay: Inhibition of DAPK2 at 3 uM
[23] = molecular target: Insulin-like growth factor 1 receptor (Homo sapiens) (UniProt P08069); assay: Inhibition of IGF1R at 3 uM
[24] = molecular target: Phosphatidylinositol 4,5-bisphosphate 3-kinase catalytic subunit delta isoform (Homo sapiens) (UniProt O00329); assay: Inhibition of PIK3CD at 3 uM
[25] = molecular target: Serine/threonine-protein kinase 17A (Homo sapiens) (UniProt Q9UEE5); assay: Inhibition of DRAK1 at 3 uM
[26] = molecular target: Mitogen-activated protein kinase kinase kinase 12 (DLK) (Homo sapiens) (UniProt Q12852); assay: Inhibition of DLK at 3 uM
[27] = molecular target: Casein kinase I isoform gamma-3 (Homo sapiens) (UniProt Q9Y6M4); assay: Inhibition of CSNK1G3 at 3 uM
[28] = molecular target: Mitogen-activated protein kinase kinase kinase 20 (Homo sapiens) (UniProt Q9NYL2); assay: Inhibition of ZAK at 3 uM
[29] = molecular target: Cyclin-dependent kinase 11B (Homo sapiens) (UniProt P21127); assay: Inhibition of CDC2L1 at 3 uM
[30] = system: Mast/stem cell growth factor receptor Kit (Homo sapiens), P10721 [V559D]; assay: Inhibition of KIT V559D mutant at 3 uM
Oryctolagus cuniculus = species on record: Oryctolagus cuniculus; details: 3 uM
[31] = molecular target: Adenosine receptor A2a (Homo sapiens) (UniProt P29274); assay: Inhibition of human adenosine A2A receptor at 3 uM; in short: as §1
[32] = molecular target: Discoidin domain-containing receptor 2 (Homo sapiens) (UniProt Q16832); assay: Inhibition of DDR2 at 3 uM
[33] = molecular target: BMP-2-inducible protein kinase (Homo sapiens) (UniProt Q9NSY1); assay: Inhibition of BIKE at 3 uM
[34] = molecular target: Mitogen-activated protein kinase kinase kinase 3 (Homo sapiens) (UniProt Q99759); assay: Inhibition of MAP3K3 at 3 uM
[35] = molecular target: T1, Epidermal growth factor receptor (Homo sapiens); assay: Inhibition of EGFR E746-A750del mutant at 3 uM; assay type: protein assay
[36] = system: Tyrosine-protein kinase ABL1 (Homo sapiens), P00519 [T315I]; assay: Inhibition of ABL1 T315I mutant at 3 uM
[37] = molecular target: Serine/threonine-protein kinase Nek6 (Homo sapiens) (UniProt Q9HC98); assay: Inhibition of NEK6 at 3 uM
[38] = molecular target: Calcium/calmodulin-dependent protein kinase kinase 1 (Homo sapiens) (UniProt Q8N5S9); assay: Inhibition of CAMKK1 at 3 uM
[39] = molecular target: Serine/threonine-protein kinase MARK2 (Homo sapiens) (UniProt Q7KZI7); assay: Inhibition of MARK2 at 3 uM
[40] = molecular target: Dual specificity protein kinase CLK2 (Homo sapiens) (UniProt P49760); assay: Inhibition of CLK2 at 3 uM
[41] = molecular target: 5-hydroxytryptamine receptor 2A (Homo sapiens) (UniProt P28223); assay: Inhibition of human 5HT2 receptor at 3 uM; in short: as §1
[42] = molecular target: Death-associated protein kinase 3 (Homo sapiens) (UniProt O43293); assay: Inhibition of DAPK3 at 3 uM
[43] = system: Tyrosine-protein kinase ABL1 (Homo sapiens), P00519 [M351T]; assay: Inhibition of ABL1 M351T mutant at 3 uM
[44] = molecular target: Mu-type opioid receptor (Homo sapiens) (UniProt P35372); assay: Inhibition of human mu opioid receptor at 3 uM; in short: as §1
Chain of Mu-type opioid receptor (Homo sapiens) (P35372 whole entry): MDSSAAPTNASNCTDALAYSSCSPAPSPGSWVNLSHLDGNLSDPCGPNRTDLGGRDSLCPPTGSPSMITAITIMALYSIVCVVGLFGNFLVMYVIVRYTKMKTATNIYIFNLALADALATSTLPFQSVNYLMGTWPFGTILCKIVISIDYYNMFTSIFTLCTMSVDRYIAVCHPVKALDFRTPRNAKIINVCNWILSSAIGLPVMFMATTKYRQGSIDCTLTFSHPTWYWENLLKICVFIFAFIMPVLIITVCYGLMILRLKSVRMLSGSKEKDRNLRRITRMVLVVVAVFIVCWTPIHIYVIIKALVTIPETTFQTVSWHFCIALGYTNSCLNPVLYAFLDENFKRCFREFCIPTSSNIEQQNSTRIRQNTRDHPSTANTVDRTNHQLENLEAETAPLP

Chain of 5-hydroxytryptamine receptor 2A (Homo sapiens) (P28223 whole entry): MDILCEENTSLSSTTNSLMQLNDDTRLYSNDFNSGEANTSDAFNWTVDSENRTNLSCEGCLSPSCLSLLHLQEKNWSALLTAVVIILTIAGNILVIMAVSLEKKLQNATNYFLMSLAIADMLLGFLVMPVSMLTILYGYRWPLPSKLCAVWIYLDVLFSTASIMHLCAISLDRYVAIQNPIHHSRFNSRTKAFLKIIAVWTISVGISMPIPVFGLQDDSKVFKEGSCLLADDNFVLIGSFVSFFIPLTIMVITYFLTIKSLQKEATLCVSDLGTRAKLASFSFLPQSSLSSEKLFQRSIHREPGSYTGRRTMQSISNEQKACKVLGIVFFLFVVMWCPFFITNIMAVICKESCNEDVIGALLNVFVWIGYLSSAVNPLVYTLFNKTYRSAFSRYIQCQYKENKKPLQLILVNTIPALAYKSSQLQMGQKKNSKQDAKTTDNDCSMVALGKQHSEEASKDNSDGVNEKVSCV
Chain of STE20-like serine/threonine-protein kinase (Homo sapiens) (Q9H2G2 whole entry, looked up): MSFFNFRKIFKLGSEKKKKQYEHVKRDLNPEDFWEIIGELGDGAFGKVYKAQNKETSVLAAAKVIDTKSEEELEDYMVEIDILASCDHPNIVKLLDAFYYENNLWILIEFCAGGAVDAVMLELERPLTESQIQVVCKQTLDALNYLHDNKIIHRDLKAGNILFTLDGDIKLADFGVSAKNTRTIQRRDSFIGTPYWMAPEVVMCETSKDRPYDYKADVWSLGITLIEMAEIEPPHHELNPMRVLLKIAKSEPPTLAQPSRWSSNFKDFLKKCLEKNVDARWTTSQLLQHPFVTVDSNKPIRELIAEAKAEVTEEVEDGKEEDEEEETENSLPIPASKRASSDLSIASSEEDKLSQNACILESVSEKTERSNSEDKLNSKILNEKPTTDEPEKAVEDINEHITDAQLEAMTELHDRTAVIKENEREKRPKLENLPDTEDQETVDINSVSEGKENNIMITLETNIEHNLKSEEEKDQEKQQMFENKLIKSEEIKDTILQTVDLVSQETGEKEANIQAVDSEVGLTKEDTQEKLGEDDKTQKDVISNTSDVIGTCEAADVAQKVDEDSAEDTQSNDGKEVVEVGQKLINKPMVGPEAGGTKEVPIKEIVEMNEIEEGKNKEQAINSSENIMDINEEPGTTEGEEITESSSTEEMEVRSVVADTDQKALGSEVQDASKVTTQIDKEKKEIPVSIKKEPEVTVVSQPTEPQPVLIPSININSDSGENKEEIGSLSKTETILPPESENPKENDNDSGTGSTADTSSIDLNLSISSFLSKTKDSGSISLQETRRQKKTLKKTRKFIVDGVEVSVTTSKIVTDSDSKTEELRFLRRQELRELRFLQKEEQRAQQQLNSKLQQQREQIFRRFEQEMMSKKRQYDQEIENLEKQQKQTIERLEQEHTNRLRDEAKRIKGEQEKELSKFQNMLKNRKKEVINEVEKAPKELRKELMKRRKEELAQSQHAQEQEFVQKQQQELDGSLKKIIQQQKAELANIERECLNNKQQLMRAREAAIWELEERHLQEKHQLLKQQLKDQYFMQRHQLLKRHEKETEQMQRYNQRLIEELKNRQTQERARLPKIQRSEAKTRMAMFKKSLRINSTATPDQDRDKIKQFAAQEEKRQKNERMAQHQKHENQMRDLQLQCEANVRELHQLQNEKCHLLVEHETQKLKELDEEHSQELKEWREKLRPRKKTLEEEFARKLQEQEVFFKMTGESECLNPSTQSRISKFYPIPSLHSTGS
Chain of Phosphatidylinositol 5-phosphate 4-kinase type-2 beta (Homo sapiens) (P78356 whole entry): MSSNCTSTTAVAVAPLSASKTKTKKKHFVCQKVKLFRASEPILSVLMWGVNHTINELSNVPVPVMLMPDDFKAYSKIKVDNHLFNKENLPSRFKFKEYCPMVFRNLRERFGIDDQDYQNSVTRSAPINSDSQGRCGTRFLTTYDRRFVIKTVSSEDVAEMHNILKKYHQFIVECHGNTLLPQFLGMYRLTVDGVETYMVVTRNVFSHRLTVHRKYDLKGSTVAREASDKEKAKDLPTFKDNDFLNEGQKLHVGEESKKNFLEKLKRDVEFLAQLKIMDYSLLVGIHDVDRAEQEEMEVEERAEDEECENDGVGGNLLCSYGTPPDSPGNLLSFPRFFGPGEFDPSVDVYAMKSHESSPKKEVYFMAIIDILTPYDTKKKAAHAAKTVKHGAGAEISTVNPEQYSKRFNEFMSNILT
Chain of Dual specificity protein kinase CLK1 (Homo sapiens) (P49759 whole entry, looked up): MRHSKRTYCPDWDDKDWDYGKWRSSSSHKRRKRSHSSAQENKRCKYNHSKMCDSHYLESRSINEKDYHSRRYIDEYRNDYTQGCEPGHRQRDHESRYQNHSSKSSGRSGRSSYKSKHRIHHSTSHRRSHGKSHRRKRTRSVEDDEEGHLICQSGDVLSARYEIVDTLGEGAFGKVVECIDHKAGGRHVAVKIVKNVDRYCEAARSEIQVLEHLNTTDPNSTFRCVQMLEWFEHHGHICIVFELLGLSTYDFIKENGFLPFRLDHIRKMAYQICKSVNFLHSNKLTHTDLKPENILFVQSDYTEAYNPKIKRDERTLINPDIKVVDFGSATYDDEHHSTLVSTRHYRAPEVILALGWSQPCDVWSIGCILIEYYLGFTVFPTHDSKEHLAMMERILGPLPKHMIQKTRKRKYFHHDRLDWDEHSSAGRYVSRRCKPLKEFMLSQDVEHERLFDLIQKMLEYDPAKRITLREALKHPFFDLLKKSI
Chain of Serine/threonine-protein kinase Chk2 (Homo sapiens) (O96017 whole entry): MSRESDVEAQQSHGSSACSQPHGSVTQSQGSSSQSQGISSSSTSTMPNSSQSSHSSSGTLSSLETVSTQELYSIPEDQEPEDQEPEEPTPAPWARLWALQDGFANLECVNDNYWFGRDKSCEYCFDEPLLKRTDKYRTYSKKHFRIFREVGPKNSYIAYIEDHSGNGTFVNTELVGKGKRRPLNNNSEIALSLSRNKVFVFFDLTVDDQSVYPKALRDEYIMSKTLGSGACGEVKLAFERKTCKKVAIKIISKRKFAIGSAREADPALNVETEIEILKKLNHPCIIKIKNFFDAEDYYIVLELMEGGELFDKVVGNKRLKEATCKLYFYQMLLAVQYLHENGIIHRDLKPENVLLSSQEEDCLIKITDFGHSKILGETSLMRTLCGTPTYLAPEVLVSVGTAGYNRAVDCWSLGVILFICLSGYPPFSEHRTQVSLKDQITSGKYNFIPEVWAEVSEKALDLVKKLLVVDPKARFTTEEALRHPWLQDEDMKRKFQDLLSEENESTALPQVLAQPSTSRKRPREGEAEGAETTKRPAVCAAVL
Chain of Casein kinase I isoform gamma-2 (Homo sapiens) (P78368 whole entry, looked up, canonical isoform): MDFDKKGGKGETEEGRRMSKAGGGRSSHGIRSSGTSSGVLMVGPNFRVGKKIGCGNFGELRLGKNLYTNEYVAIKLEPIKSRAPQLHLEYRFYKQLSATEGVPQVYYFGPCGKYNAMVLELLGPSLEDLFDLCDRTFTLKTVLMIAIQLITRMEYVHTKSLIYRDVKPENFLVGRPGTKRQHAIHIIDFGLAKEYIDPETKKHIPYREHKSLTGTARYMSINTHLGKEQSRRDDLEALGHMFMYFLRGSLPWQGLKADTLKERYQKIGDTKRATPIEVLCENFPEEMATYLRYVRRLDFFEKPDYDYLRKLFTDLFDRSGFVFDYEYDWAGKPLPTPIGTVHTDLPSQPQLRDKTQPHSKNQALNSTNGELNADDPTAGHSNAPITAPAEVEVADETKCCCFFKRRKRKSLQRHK
Chain of Adenosine receptor A1 (Homo sapiens) (P30542 whole entry): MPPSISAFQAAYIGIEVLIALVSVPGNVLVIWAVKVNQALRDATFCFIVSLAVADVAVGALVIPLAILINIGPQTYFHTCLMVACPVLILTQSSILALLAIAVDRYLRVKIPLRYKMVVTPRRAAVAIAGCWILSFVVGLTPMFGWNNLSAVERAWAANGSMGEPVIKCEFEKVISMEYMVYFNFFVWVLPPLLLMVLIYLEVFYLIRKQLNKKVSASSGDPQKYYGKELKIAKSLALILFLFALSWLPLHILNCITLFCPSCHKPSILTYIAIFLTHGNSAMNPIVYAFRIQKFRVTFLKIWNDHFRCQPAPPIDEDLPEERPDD
Chain of Serine/threonine-protein kinase Nek6 (Homo sapiens) (Q9HC98 whole entry): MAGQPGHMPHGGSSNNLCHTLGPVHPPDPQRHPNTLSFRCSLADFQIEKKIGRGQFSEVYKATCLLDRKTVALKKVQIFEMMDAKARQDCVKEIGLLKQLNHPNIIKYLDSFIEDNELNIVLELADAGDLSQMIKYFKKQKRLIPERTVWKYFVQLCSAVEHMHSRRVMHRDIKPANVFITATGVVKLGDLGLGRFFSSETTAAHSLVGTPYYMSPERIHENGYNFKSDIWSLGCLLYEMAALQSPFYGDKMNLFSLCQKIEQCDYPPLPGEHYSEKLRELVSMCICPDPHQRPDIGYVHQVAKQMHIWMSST
Chain of Death-associated protein kinase 2 (Homo sapiens) (Q9UIK4 whole entry, looked up): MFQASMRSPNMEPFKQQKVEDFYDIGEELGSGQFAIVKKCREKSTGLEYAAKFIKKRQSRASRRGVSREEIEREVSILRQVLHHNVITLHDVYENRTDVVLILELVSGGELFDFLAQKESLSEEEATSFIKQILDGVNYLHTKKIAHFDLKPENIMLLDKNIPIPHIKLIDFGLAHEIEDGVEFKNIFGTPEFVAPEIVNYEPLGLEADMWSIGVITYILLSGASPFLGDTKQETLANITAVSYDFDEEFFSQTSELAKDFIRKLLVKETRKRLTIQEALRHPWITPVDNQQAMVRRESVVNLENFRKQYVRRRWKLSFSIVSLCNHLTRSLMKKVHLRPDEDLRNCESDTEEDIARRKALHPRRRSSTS

CN(C)CCOc1cc(-c2cn[nH]c2)ccc1NC(=O)C1COc2ccccc2O1 (configuration not stated) [SR-3677]
inhibition [1]: < 10%
inhibition [2]: < 10%
inhibition [3]: < 10%
inhibition [4]: < 10%
inhibition [5]: < 10%
inhibition (Homo sapiens): 12%
inhibition [6]: < 10%
IC50 [7]: 3.2 nM
inhibition [8]: < 10%
inhibition [9]: 16%
inhibition [10]: < 10%
AUC (in vivo): 0.7 µM·h
inhibition [11]: -4%
inhibition [12]: < 10%
inhibition [13]: 1%
inhibition [14]: < 10%
inhibition [15]: < 10%
inhibition [16]: < 10%
inhibition [17]: < 10%
inhibition [18]: 94.9%
inhibition [19]: < 10%
half-life [20]: 48 min
inhibition [21]: < 10%
inhibition [22]: < 10%
inhibition [23]: < 10%
inhibition [24]: < 10%
inhibition [25]: < 10%
inhibition [26]: < 10%
inhibition [27]: < 10%
inhibition [28]: < 10%
inhibition [29]: < 10%
inhibition [30]: < 10%
inhibition (Oryctolagus cuniculus): 4%
inhibition [31]: 5%
inhibition [32]: < 10%
inhibition [33]: < 10%
inhibition [34]: < 10%
inhibition [35]: < 10%
inhibition [36]: < 10%
inhibition [37]: < 10%
inhibition [38]: < 10%
inhibition [39]: < 10%
inhibition [40]: 70%
inhibition [41]: 2%
inhibition [42]: < 10%
inhibition [43]: < 10%
inhibition [44]: 5%
